Where two headings read alike, the source gives them in different places.
Assays:
PhENR [1] = molecular target: T1, PhENR (Pyrococcus horikoshii, UniProt O58586); assay: Biocatalytic transformations with PhENR; assay type: biochemical; conditions: for acceptance as substrate: substrate scope
Procedure, shortened: (§1)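 Substrate (10 mM) was reduced with NADH or NADPH (15 mM) and enzyme in 50 mM buffer. The initial aerobic screen used Tris-HCl at pH 7, 8 or 9. Optimised anaerobic runs used degassed buffer under an Ar flush: 50 mM phosphate for TtENR, 50 mM Tris-HCl for PhENR, both pH 7, with NADPH. Mixtures were shaken 24 h at 30 °C, 120 r.p.m., then EtOAc-extracted. Conversion was read by achiral GC, e.e. by chiral GC or HPLC. One substrate was given in DMF (1% final).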

TtENR [2] = molecular target: T2, TtENR (Thermus thermophilus, UniProt P83818); assay: Biocatalytic transformations with TtENR; assay type: biochemical; conditions: for acceptance as substrate: substrate scope, Table 1
T2 sequence (P83818 1-178): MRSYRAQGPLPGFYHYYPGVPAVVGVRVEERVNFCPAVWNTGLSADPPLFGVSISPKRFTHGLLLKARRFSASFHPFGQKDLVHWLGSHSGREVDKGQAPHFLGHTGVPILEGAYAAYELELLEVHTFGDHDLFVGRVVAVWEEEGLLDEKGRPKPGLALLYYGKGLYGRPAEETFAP
Procedure, shortened: as §1

TtENR [3] = molecular target: T2, TtENR; assay: UV-visible difference titration of ligands with TtENR; assay type: binding
Procedure, shortened: (§2)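 UV–visible difference titrations at 25 °C in tandem cuvettes. Putative ligand (enones, enals, a quinone or a hydroxybenzaldehyde) was added both to enzyme solution in the sample cell and to 50 mM Tris-HCl pH 7.5 buffer in the reference cell. Spectral changes were followed as a function of ligand concentration.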

PhENR [4] = molecular target: T1, PhENR; assay: UV-visible difference titration of ligands with PhENR; assay type: binding
Procedure, shortened: as §2

yeast OYE [5] = conditions: read-out: dissociation constant (Kd); cited from earlier work
yeast OYE [6] = conditions: cited from earlier work; for rate of reduction of the flavin cofactor: biphasic kinetics
TtENR [7] = molecular target: T2, TtENR; assay: Stopped-flow reductive half reaction of TtENR; assay type: biochemical; conditions: monophasic, 37 °C, 100 mM Tris-HCl pH 7.4
Procedure, shortened: (§3)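 Anoxic stopped-flow at 37 °C in a glove box, single-mixing mode. Enzyme was mixed with NADPH or NADH at 0.4–10.0 mM in 100 mM Tris-HCl pH 7.4, with nitrogen-flushed buffers. Flavin reduction was monitored as A458 change with a diode-array detector.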

TtENR [8] = molecular target: T2, TtENR; assay: Steady-state turnover; assay type: biochemical; conditions: NADPH and dioxygen as substrates, 50 mM potassium phosphate pH 7.0, 75 °C
PhENR [9] = molecular target: T1, PhENR; assay: Stopped-flow reductive half reaction of PhENR; assay type: biochemical; conditions: monophasic, 37 °C, 100 mM Tris-HCl pH 7.4
Procedure, shortened: as §3

TtENR [10] = molecular target: T2, TtENR; assay: Stopped-flow reoxidation of reduced TtENR; assay type: biochemical; conditions: air-saturated buffer
Procedure, shortened: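 Enzyme in 50 mM potassium phosphate pH 7.0 was reduced anoxically with sodium dithionite, and excess dithionite was removed on a desalting column inside a glove box. Reduced enzyme was mixed in single-mixing stopped-flow at 37 °C with substrate at various concentrations or with air-saturated buffer. FMN reoxidation was followed at A458 by diode array. Curves were fitted with a two-exponential function.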

T1 sequence (O58586 whole entry): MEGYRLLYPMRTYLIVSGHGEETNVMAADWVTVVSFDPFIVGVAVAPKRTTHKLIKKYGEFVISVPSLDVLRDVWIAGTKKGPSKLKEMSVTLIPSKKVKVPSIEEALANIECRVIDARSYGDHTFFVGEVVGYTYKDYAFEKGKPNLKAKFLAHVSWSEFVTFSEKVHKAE

acceptance as substrate (PhENR [1]; Table 1) | acceptance as substrate (TtENR [2]) | Kd (TtENR [3]) [µM] | Kd (PhENR [4]) [µM] | Compound | also measured
good substrates | good substrates | – | – | CC(C)=CCCC(C)=CC=O (mixture of isomers) [Compound 4a, citral] | –
good substrates | good substrates | – | – | CC1CC(=O)N(c2ccccc2)C1=O (racemic) [Compound 5b, rac-N-phenyl-2-methylsuccinimide] | stereopreference compared with typical OYEs (PhENR [1]): inverted stereopreference; stereopreference compared with typical OYEs (TtENR [2]): inverted stereopreference
accepted but at lower conversion rates | accepted but at lower conversion rates | 40000 | 76000 | O=C1C=CCCC1 [Compound 1a, 2-Cyclohexen-1-one] | Kd (yeast OYE [5]): 32 µM; oxidative rate kox (yeast OYE [6]): 102 s⁻¹
good substrates | good substrates | – | – | CC1=CC(=O)CC(C)(C)C1=O [Compound 2a, 2,6,6-trimethylcyclohex-2-ene-1,4-dione] | stereopreference compared with typical OYEs (PhENR [1]): inverted stereopreference; stereopreference compared with typical OYEs (TtENR [2]): inverted stereopreference
good substrates | good substrates | – | – | CC/C=C(\C)C=O [Compound 3a, (E)-2-methylpent-2-enal] | conversion (PhENR [1]; Table 1): full conversion
– | – | – | – | NC(=O)C1=CN([C@@H]2O[C@H](COP(=O)(O)OP(=O)(O)OC[C@H]3O[C@@H](n4cnc5c(N)ncnc54)[C@H](O)[C@@H]3O)[C@@H](O)[C@H]2O)C=CC1 [NADH] | reductive rate (kred) (TtENR [7]): 0.25 s⁻¹
– | – | – | – | NC(=O)C1=CN([C@@H]2O[C@H](COP(=O)(O)OP(=O)(O)OC[C@H]3O[C@@H](n4cnc5c(N)ncnc54)[C@H](OP(=O)(O)O)[C@@H]3O)[C@@H](O)[C@H]2O)C=CC1 [NADPH] | reductive rate (kred) (TtENR [7]): 0.15 s⁻¹; rate of reduction of the flavin cofactor (yeast OYE [6]; first printed rate): 1.18 s⁻¹; rate of reduction of the flavin cofactor (yeast OYE [6]; second printed rate): 0.3 s⁻¹; turnover rate kcat (TtENR [8]): 0.36 s⁻¹; Km (TtENR [8]; read-out: KM(NADPH)): 50 µM; reductive rate (kred) (PhENR [9]): 0.06 s⁻¹
– | – | – | – | O=O [dioxygen] | kox, reoxidation of the cofactor (TtENR [10]): 57 s⁻¹
– | – | 25 | 36 | O=Cc1ccc(O)cc1 [pHB, p-hydroxybenzaldehyde] | –

Compound | acceptance as substrate (PhENR [1]; Table 1) | acceptance as substrate (TtENR [2]) | Kd (TtENR [3]) [µM] | Kd (PhENR [4]) [µM] | also measured
O=C1C=CC(=O)C=C1 [1,4-benzoquinone] | – | – | 580 | 1800 | –

Reference: paper PMC4083419 (Nature Communications, 2014)
